Results from ChEMBL document CHEMBL1149780, “Unsaturated fluoro-ketopyranosyl nucleosides: synthesis and biological evaluation of 3-fluoro-4-keto-beta-d-glucopyranosyl derivatives of N(4)-benzoyl cytosine and N(6)-benzoyl adenine” (Eur J Med Chem, 2008).
pIC50: −log10 of the molar value.

Experiments:
[1] = test system: H4; assay: Tumor selectivity index, CC50 for human H4 cells to CC50 for human melanoma cells; format: functional
[2] = test system: Rotavirus; assay: Antiviral activity against gastrointestinal rotavirus in human Caco-2 cells assessed as inhibition of infectivity following virus attachment; format: functional, organism-based
How it was run: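 Caco-2 monolayers washed, exposed to rotavirus RF strain (1.5 TCID50/mL, 100 µL/well) for 1 h at 37 °C, 5% CO2; unbound virus washed off, then 3-fold serial compound dilutions added (top 0.5 mg/mL; DMSO below 0.1%).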

[3] = test system: Caco-2; assay: Cytotoxicity against human Caco-2 cells after 72 hrs; format: functional; settings: Caco-2, 72 h
How it was run: (§1)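 Caco-2, H4 (normal intestinal), MCF-7 and skin melanoma cells seeded at 6 × 10^6 cells per plate, given 3-fold serial dilutions (top 0.5 mg/mL; DMSO below 0.1%), 37 °C, 72 h.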

[4] = Ratio of CC50 for Caco-2 cells to IC50 for rotavirus infected human Caco2 cells assessed as inhibition of infectivity following virus attachment
[5] = test system: H4; assay: Cytotoxicity against human H4 cells after 72 hrs; format: functional; settings: H4, 72 h; how it was run: as §1
[6] = Cytotoxicity against human melanoma cells after 72 hrs; format: functional; settings: Melanoma cell; how it was run: as §1
[7] = test system: MCF7; assay: Cytotoxicity against human MCF7 cells after 72 hrs; format: functional; settings: MCF7, 72 h; how it was run: as §1
[8] = test system: MCF7; assay: Tumor selectivity index, CC50 for human H4 cells to CC50 for human MCF7 cells; format: functional
[9] = test system: H4; assay: Tumor selectivity index, CC50 for human H4 cells to CC50 for human Caco-2 cells; format: functional
[10] = test system: Caco-2; assay: Growth inhibition of human Caco-2 cells; format: functional, cell-based
How it was run: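 Colony-formation assay: Caco-2 seeded at 10 cells/well in DMEM-10% FBS, given 3-fold dilutions (top 0.5 mg/mL), incubated 10 days at 37 °C. Colonies counted; colony number in treated (n = 2) vs control wells (n = 24) as %; IC50 from concentration-effect curve.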

| SMILES | Ratio [1] | pIC50 [2] | CC50 [3] [µM] | Ratio CC50/IC50 [4] | CC50 [5] [µM] | CC50 [6] [µM] | CC50 [7] [µM] | Ratio [8] | Ratio [9] | pIC50 [10] |
| --- | --- | --- | --- | --- | --- | --- | --- | --- | --- | --- |
| O=C(Nc1ncnc2ncn([C@H]3C=C(F)C(=O)[C@@H](COC(c4ccccc4)(c4ccccc4)c4ccccc4)O3)c12)c1ccccc1 | 84.1 | 3.10 | 31.9 | 0.04 | 799 | 9.5 | 9.5 | 84.1 | 25 | 5.96 |
| Cc1cn([C@H]2C[C@H](N=[N+]=[N-])[C@@H](CO)O2)c(=O)[nH]c1=O [ZIDOVUDINE] | – | – | 56.1 | 2.5 | – | – | – | – | – | – |
| O=c1[nH]cc(F)c(=O)[nH]1 [FLUOROURACIL] | 83.4 | – | – | – | – | – | – | 5 | 10 | – |
